Data set [1] in a line: Inhibition of recombinant Respiratory syncytial virus-A2-L19F RNA-dependent RNA polymerase complex D489E mutant transfected with firefly luciferase gene at SMASh domain in human BEAS2B cells infected with Respiratory syncytial virus-A2-L19F assessed as reduction in viral replication measured after […] by bioluminescence assay. It counts as cell-based. To be noted: human respiratory syncytial virus, A2-L19F, BEAS-2B. In outline: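 BEAS-2B cells (1.5×10^4/well) received 3-fold serial compound dilutions prepared in three repeats (top concentration 10 µM) and were infected with firefly-luciferase/SMASh reporter RSV-A2-L19F D489E (MOI 0.1). Luminescence was converted to % inhibition against four-replicate positive and negative controls per plate. EC50 came from four-parameter variable-slope regression.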

The subject of the next data set is BEAS-2B. Nature of the data set: Cytotoxicity against human BEAS2B cells after 48 hrs by PrestoBlue staining based fluorescence assay. It counts as cell-based. In outline:
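Uninfected BEAS-2B cells were exposed to compound for 48 h at 37°C. PrestoBlue was added and incubated 90 min at 37°C, then fluorescence was read (ex 560 nm, em 590 nm). Cytotoxic was defined as metabolic activity <70% of vehicle control. Highest concentration assessed for cytotoxicity was 90 µM, and CC50 came from four-parameter variable slope regression.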

Data set [2] in a line: Selectivity index, ratio of CC50 for human BEAS2B cells to EC50 for inhibition of recombinant mkate-tagged-Respiratory syncytial virus-A2-L19F RNA-dependent RNA polymerase complex D489E mutant in human BEAS2B cells infected with Respiratory syncytial virus-A2-L19F. Type of data set: toxicity, cell-based. To be noted: read-out: Ratio CC50/EC50. In outline:
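SI is CC50/EC50 in BEAS-2B cells. EC50 came from reporter RSV dose-response, 3-fold dilutions, top 10 µM. […] Both values from four-parameter variable-slope regression.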

The nature of data set [3]: Aqueous solubility of the compound in citrate buffer at pH 3 after 90 mins by laser nephelometric method. It counts as physicochemical. In outline: (§1)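 Stocks of 30 mg/mL in DMSO were serially diluted in DMSO, then into buffer to final 300 down to 1.5 µg/mL at 1% final DMSO. Diluent was PBS for pH 7.4 and citrate buffer for pH 3 and 5. Plates stood 90 min at ambient temperature. Forward-scatter laser nephelometry gave the concentration at which precipitation began.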

The nature of data set [4]: Aqueous solubility of the compound in citrate buffer at pH 5 after 90 mins by laser nephelometric method. Type of data set: physicochemical. The procedure, abridged:
as §1

A short description of data set [5]: Aqueous solubility of the compound in phosphate buffered saline at pH 7.4 after 90 mins by laser nephelometric method. It counts as physicochemical. In outline: as §1
A short description of data set [6]: Inhibition of recombinant mkate-tagged-Respiratory syncytial virus-A2-L19F RNA-dependent RNA polymerase D489E mutant in human BEAS2B cells infected with Respiratory syncytial virus-A2-L19F assessed as reduction in progeny release measured after 48 hrs postinfection by fluorescence assay based progeny virus yield-based dose-response assay. Type of data set: cell-based. To be noted: BEAS-2B. In outline: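 Cells in 12-well format infected with mKate-expressing recRSV-A2-L19F (MOI 0.05 particles/cell) in the presence of serial compound dilutions at 37°C. Cell-associated progeny harvested 48 h post-infection and released by one freeze/thaw cycle. Titres determined by TCID50 titration. Two repeats; EC50 derived by regression.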

Data set [7] deals with Respiratory syncytial virus. Nature of the data set: Inhibition of Respiratory syncytial virus-A2-L19F RNA-dependent RNA polymerase complex D489E mutant in human BEAS2B cells infected with Respiratory syncytial virus-A2-L19F by firefly luciferase reporter-based RSV minigenome assay. It counts as cell-based.

As usually defined, the EC50 is the midpoint of the concentration-response curve. For orientation: CC50 means the concentration giving 50% cytotoxicity. In general, solubility (kinetic) refers to the concentration staying in solution when a stock, usually in DMSO, is diluted into the medium.

Each structure is given as a SMILES string. In brackets after ≈: the same amount, converted by molar mass.

Regarding `Cc1coc(C(=O)N2CCCn3nc(C(=O)Nc4ccccc4)cc3C2)c1`, the EC50 in data set [1] is above 10 µM.

For the molecule `Cc1cc(C(=O)N2CCCn3nc(C(=O)Nc4ccccc4)cc3C2)oc1C`, in data set [1], the concentration giving a half-maximal response (EC50) is above 10 µM.

Take `Cc1c(C(=O)N2CCCn3nc(C(=O)Nc4ccccc4)cc3C2)oc2ccccc12`: in data set [1], the EC50 came to 10 µM.

`O=C(Nc1ccccc1F)c1cc2n(n1)CCCN(C(=O)c1ccco1)C2` came in with a CC50 in the data set with BEAS-2B of 3.7 µM. Moreover, in data set [1], the EC50 was found to be 0.32 µM. In addition, the selectivity ratio in data set [2] was 12.

For the molecule `Cc1ccc(NC(=O)c2cc3n(n2)CCCN(C(=O)c2occc2C)C3)cc1`, the CC50 in the data set with BEAS-2B was found to be 30 µM. In addition, in data set [1], the half-maximal effective concentration (EC50) amounted to 0.41 µM. Also, the selectivity ratio in data set [2] was 73.

For the molecule `COc1ccccc1NC(=O)c1cc2n(n1)CCCN(C(=O)c1occc1C)C2`, the solubility (kinetic) at 1.5 h in data set [3] amounted to 48 µg/mL (≈ 122 µM); in data set [4], 43 µg/mL (≈ 109 µM); in data set [5], 28 µg/mL (≈ 71 µM). In the data set on BEAS-2B, the CC50 is 3.3 µM. In data set [1], the EC50 was found to be 0.31 µM. Further, the selectivity ratio in data set [2] turned out to be 11.

In the case of `O=C(Nc1ccccc1)c1cc2n(n1)CCCN(C(=O)c1ccco1)C2`, in data set [1], the EC50 amounted to 7.1 µM.

As to `O=C(Nc1ccccc1)c1cc2n(n1)CCCN(C(=O)c1occc1-c1ccccc1)C2`, in data set [1], the EC50 is above 10 µM.

For the molecule `O=C(Nc1ccccc1)c1cc2n(n1)CCCN(S(=O)(=O)c1ccco1)C2`, the EC50 in data set [1] was above 10 µM.

In the data set on BEAS-2B, `Cc1ccoc1C(=O)N1CCCn2nc(C(=O)Nc3ccc(F)cc3F)cc2C1` gave a cytotoxic concentration (CC50) of 5 µM. For the same molecule, in data set [1], the half-maximal effective concentration (EC50) amounted to 0.06 µM. For the same molecule, the selectivity ratio in data set [2] amounted to 83.

Take `O=C(Nc1ccccc1)c1cc2n(n1)CCCN(C(=O)c1ccncn1)C2`: the EC50 in data set [1] is above 10 µM.

In the data set with BEAS-2B, `O=C(Nc1ccccc1)c1cc2n(n1)CCCN(C(=O)c1occ3c1CCC3)C2` had a CC50 of 10 µM. Also, the EC50 in data set [1] came out at 10 µM.

Turning to `CCc1ccoc1C(=O)N1CCCn2nc(C(=O)Nc3ccccc3)cc2C1`, it took 10 µM to reach half-maximal cytotoxicity in the data set on BEAS-2B (CC50). Further, the EC50 in data set [1] worked out at 0.73 µM. In addition, the selectivity ratio in data set [2] was 14.

Regarding `Cc1cc[nH]c1C(=O)N1CCCn2nc(C(=O)Nc3ccccc3)cc2C1`, the EC50 in data set [1] is above 10 µM.

The molecule `COc1ccc(NC(=O)c2cc3n(n2)CCCN(C(=O)c2occc2C)C3)cc1` displayed a CC50 in the data set with BEAS-2B of 90 µM. Besides, in data set [1], the EC50 was determined as 0.32 µM. Moreover, in data set [2], the selectivity ratio stood at 281.

For `Cc1nc2ccccn2c1CN(C)C(=O)c1cc(COc2ccc(F)cc2F)on1`, the EC50 in data set [6] was 0.05 µM. The inhibition result in data set [7] was “Dose-dependent effect”.

As for `Cc1cc(C)c(C(=O)N2CCCn3nc(C(=O)Nc4ccccc4)cc3C2)o1`, half-maximal cytotoxicity with BEAS-2B (CC50) was put at 2.6 µM. In addition, in data set [1], the half-maximal effective concentration (EC50) came to 0.96 µM.

Regarding `Cc1cccc(NC(=O)c2cc3n(n2)CCCN(C(=O)c2occc2C)C3)c1`, the CC50 in the data set with BEAS-2B was determined as 3.3 µM. Moreover, the EC50 in data set [1] was 0.28 µM. The selectivity ratio in data set [2] was found to be 12.

Molecule `Cc1ccoc1C(=O)N1CCCn2nc(C(=O)NCc3ccccc3)cc2C1` gave a CC50 with BEAS-2B of 50 µM. In data set [1], the EC50 was found to be 1.2 µM. For the same molecule, in data set [2], the selectivity ratio was 42.

As to `Cc1ccoc1C(=O)N1CCCn2nc(C(=O)N(C)c3ccccc3)cc2C1`, the kinetic solubility at 1.5 h in data set [3] came to 20 µg/mL (≈ 52.8 µM); in data set [4], 25 µg/mL (≈ 66.1 µM); in data set [5], 58 µg/mL (≈ 153 µM). In the data set with BEAS-2B, the CC50 is above 90 µM. Also, in data set [1], the EC50 amounted to 10 µM. In addition, the selectivity ratio in data set [2] is above 9.

With `Cc1ccoc1C(=O)N1CCCn2nc(C(=O)Nc3ccncn3)cc2C1`, in the data set with BEAS-2B, the half-maximal cytotoxic concentration (CC50) is 16.6 µM. Moreover, the EC50 in data set [1] is 1.53 µM. The selectivity ratio in data set [2] stood at 11.

In the data set on BEAS-2B, `O=C(Nc1ccccc1)c1cc2n(n1)CCCN(C(=O)c1occc1Cl)C2` yielded a CC50 of 30 µM. Moreover, the EC50 in data set [1] was 0.76 µM. The selectivity ratio in data set [2] was determined as 39.

In the case of `Cc1ccoc1C(=O)N1CCCn2nc(NS(=O)(=O)c3ccccc3)cc2C1`, the EC50 in data set [1] is above 10 µM.

Take `Cc1ccoc1C(=O)N1CCCn2nc(CNc3ccccc3)cc2C1`: the midpoint of cytotoxicity with BEAS-2B, the CC50, lay at 10 µM. For the same molecule, the EC50 in data set [1] came out at 0.5 µM. Also, in data set [2], the selectivity ratio stood at 20.

As to `COc1cc(N2CCCC(CO)(Cc3cccc(Cl)c3)C2)ncn1` (configuration not stated), in data set [6], the EC50 was found to be 0.13 µM. Further, the inhibition entry in data set [7] is “Dose-dependent effect”.

With `Cc1ccoc1C(=O)N1CCCn2nc(C(=O)Nc3cccc(F)c3)cc2C1`, the midpoint of cytotoxicity with BEAS-2B, the CC50, lay at 30 µM. For the same molecule, the EC50 in data set [1] stood at 0.21 µM. In data set [2], the selectivity ratio is 143.

With `Cc1ccn(C)c1C(=O)N1CCCn2nc(C(=O)Nc3ccccc3)cc2C1`, the EC50 in data set [1] was above 10 µM.

As for `Cc1ccoc1C(=O)N1CCCn2cc(C(=O)Nc3ccccc3)cc2C1`, the CC50 in the data set with BEAS-2B is above 90 µM. In addition, the EC50 in data set [1] came to 3.19 µM. Moreover, the selectivity ratio in data set [2] was above 28.

With `Cc1ccccc1NC(=O)c1cc2n(n1)CCCN(C(=O)c1occc1C)C2`, in the data set with BEAS-2B, the CC50 stood at 1.1 µM. The EC50 in data set [1] was determined as 0.14 µM. Besides, the selectivity ratio in data set [2] stood at 8.

Take `Cc1ccc(C(=O)N2CCCn3nc(C(=O)Nc4ccccc4)cc3C2)o1`: in data set [1], the concentration giving a half-maximal response (EC50) was above 10 µM.

For `O=C(Nc1ccccc1)c1cc2n(n1)CCCN(C(=O)c1occc1C(F)(F)F)C2`, it took 30 µM to reach half-maximal cytotoxicity in the data set on BEAS-2B (CC50). The EC50 in data set [1] was 5.4 µM. Also, the selectivity ratio in data set [2] worked out at 6.

For `COc1cccc(NC(=O)c2cc3n(n2)CCCN(C(=O)c2occc2C)C3)c1`, in the data set with BEAS-2B, the CC50 amounted to 30 µM. For the same molecule, the EC50 in data set [1] came to 0.54 µM. In addition, the selectivity ratio in data set [2] stood at 56.

With `Cc1ccoc1CN1CCCn2nc(C(=O)Nc3ccccc3)cc2C1`, in data set [1], the EC50 was above 10 µM.

For the molecule `Cc1ccoc1C(=O)N1CCCn2nc(C(=O)Nc3cncnc3)cc2C1`, the EC50 in data set [1] is above 10 µM.

As for `Cc1ccoc1C(=O)N1CCCn2nc(NC(=O)c3ccccc3)cc2C1`, the EC50 in data set [1] is above 10 µM.

On to `Cc1ccoc1C(=O)N1CCCn2nc(C(=O)Nc3ccc(F)cc3)cc2C1`, for which, in the data set on BEAS-2B, the half-maximal cytotoxic concentration (CC50) turned out to be 90 µM. Also, the EC50 in data set [1] was 0.33 µM. Moreover, the selectivity ratio in data set [2] is 273.

Take `Cc1ccoc1C(=O)N1CCCn2nc(S(=O)(=O)Nc3ccccc3)cc2C1`: in data set [1], the EC50 was above 10 µM.

Regarding `Cc1ccsc1C(=O)N1CCCn2nc(C(=O)Nc3ccccc3)cc2C1`, in data set [1], the EC50 was above 10 µM.

`Cc1ccoc1C(=O)N1CCn2nc(C(=O)Nc3ccccc3)cc2C1`: the concentration for a half-maximal effect (EC50) in data set [1] was above 10 µM.

Turning to `Cc1coc(C(=O)N2CCCn3nc(C(=O)Nc4ccccc4)cc3C2)c1C`, the CC50 with BEAS-2B came out at 30 µM. Besides, the EC50 in data set [1] is 2.25 µM. Also, the selectivity ratio in data set [2] came to 13.

For the molecule `CC(C)c1cc(C(=O)NCc2noc(-c3cccs3)n2)n(C)n1`, the 50% effective concentration (EC50) in data set [6] turned out to be 0.03 µM. In data set [7], the inhibition entry is “Dose-dependent effect”.

For `Cn1c(=O)n(C)c2cc(Cn3cnc(-c4ccccc4)c3C3CC3)ccc21`, in data set [6], the EC50 worked out at 0.17 µM. For the same molecule, in data set [7], the inhibition entry is “Dose-dependent effect”.

For the origin of these results see ChEMBL document CHEMBL4007453, “Identification of Non-Nucleoside Inhibitors of the Respiratory Syncytial Virus Polymerase Complex” (J Med Chem, 2017).
